The text below walks through data of ChEMBL document CHEMBL2146397, “The Substrate-Activity-Screening methodology applied to receptor tyrosine kinases: a proof-of-concept study” (Eur J Med Chem, 2012).

Activity calls are given as the source filed them. The rule behind the calls is not given here. Numbered stars: 1 amine (or outer) side, 2 acyl side, 3 side chain; on linkers, the order of the positions; unused ones are H or OH. Square brackets hold non-standard residues; d marks the D form. Peptide text beside a SMILES is read from it. * marks the point of attachment. X7 = O=C([C@H](Cc1ccc(C(O)P(=O)(O)O)cc1)N[*:1])[*:2]; Trp(6-Cl) = N[C@@H](Cc1c[nH]c2cc(Cl)ccc12)C(=O)O; Phe(4-Cl) = N[C@@H](Cc1ccc(Cl)cc1)C(=O)O; X2 = O=C(O)[C@H]1CCCC[C@@H]1C(=O)*; 3Pal = N[C@@H](Cc1cccnc1)C(=O)O

Data set [1] in a line: Solubility of the compound at >1 mM. The format is physicochemical.
Data set [2] addresses T1, Insulin-like growth factor 1 receptor (Homo sapiens, UniProt P08069). The data set is described as follows: Activity at pre-activated human GST-His6-tagged IGF-1R expressed in Sf9 cells assessed as initial phosphorylation rate at 10 uM measured every 2 mins for 60 mins by Michaelis-Menten constant based ADP Quest assay. An outline of the steps: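 Reaction buffer was the same plus 0.1 mg/mL BSA, with kinase, peptide substrate and detection reagents. Started with ATP; fluorescence read every 2 min for 60 min; 3 independent experiments.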

Data set [3] has as its target T1, Insulin-like growth factor 1 receptor. The data set is described as follows: Inhibition of pre-activated human GST-His6-tagged IGF-1R expressed in Sf9 cells using Ac-EAEDEPEGDYFEWLE-NHMe as substrate after 25 mins by luminescence assay.
The target is the same in data set [4]. The data set is described as follows: Activity at pre-activated human GST-His6-tagged IGF-1R expressed in Sf9 cells up to 1 mM measured every 2 mins for 60 mins by Michaelis-Menten constant based ADP Quest assay. An outline of the steps: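 Reactions used the same buffer plus 0.1 mg/mL BSA, pre-activated GST-His6-IGF-1R, peptide substrate titrated up to 1 mM, and ADP Quest reagents. ATP started the reaction. Fluorescence was read every 2 min for 60 min. KM came from a Michaelis-Menten fit, n = 3 independent experiments.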

The IC50 is the midpoint of a concentration-inhibition curve.

T1 sequence (P08069 31-736 limits assumed): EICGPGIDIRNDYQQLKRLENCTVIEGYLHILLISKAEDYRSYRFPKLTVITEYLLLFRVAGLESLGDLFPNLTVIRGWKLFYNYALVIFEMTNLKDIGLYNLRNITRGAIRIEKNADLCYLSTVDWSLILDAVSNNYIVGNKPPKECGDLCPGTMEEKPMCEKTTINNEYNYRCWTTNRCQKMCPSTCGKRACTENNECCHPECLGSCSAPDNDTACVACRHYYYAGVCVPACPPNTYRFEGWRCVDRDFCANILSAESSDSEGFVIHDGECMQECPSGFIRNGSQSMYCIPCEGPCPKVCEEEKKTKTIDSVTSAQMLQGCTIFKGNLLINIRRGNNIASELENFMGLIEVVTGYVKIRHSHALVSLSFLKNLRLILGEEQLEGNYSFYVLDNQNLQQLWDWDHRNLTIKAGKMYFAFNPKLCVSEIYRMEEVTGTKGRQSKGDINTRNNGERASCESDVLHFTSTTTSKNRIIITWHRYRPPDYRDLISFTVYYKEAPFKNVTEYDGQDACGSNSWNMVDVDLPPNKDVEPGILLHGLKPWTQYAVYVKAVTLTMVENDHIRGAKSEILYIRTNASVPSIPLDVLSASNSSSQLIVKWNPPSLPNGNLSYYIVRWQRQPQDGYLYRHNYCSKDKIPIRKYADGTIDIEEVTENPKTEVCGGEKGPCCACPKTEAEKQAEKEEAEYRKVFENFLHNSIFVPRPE
T1 sequence (P08069 741-1367 limits assumed): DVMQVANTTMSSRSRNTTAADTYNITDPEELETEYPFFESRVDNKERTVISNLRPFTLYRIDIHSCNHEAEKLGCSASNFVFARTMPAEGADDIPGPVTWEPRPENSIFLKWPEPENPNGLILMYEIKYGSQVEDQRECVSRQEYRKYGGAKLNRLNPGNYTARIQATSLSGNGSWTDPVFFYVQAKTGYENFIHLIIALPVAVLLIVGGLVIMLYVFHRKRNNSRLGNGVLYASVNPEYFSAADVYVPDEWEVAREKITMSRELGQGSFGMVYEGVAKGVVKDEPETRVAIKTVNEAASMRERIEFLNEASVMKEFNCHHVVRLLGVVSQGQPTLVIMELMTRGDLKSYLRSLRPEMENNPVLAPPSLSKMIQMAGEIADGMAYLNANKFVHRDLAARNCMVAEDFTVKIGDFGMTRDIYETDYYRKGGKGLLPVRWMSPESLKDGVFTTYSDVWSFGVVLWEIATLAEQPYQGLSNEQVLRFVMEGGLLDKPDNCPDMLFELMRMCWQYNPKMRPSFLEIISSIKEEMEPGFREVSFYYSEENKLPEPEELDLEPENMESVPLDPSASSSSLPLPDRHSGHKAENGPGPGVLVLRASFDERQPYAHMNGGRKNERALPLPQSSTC

Consider `CNC(=O)[C@H](Cc1ccc(Cl)cc1)NC(=O)[C@H](CCC(=O)O)NC(=O)[C@H](Cc1ccccc1)NC(=O)[C@H](Cc1ccc(O)cc1)NC(=O)[C@H](Cc1cccnc1)NC(C)=O` (Ac-[3Pal]YFE[Phe(4-Cl)]-NHMe), for which, in data set [1], the solubility result is “Insoluble”. Turning to `CNC(=O)[C@H](Cc1c[nH]c2ccccc12)NC(=O)[C@H](CCC(=O)O)NC(=O)[C@H](Cc1ccccc1)NC(=O)[C@H](Cc1ccc(O)cc1)NC(=O)[C@H](Cc1cccnc1)NC(C)=O`, in data set [2], the Activity worked out at 0.4 nM/s. Also, the solubility entry in data set [1] is “Insoluble”. On to `CNC(=O)[C@H](Cc1ccc(Cl)cc1)NC(=O)[C@H](CCC(=O)O)NC(=O)[C@H](Cc1ccccc1)NC(=O)[C@H](Cc1ccc(C(O)P(=O)(O)O)cc1)NC(=O)[C@H](Cc1cccnc1)NC(C)=O` (stereo partly drawn) (Ac-[3Pal][X7]FE[Phe(4-Cl)]-NHMe), for which the IC50 in data set [3] came to 489 µM. With `CNC(=O)[C@@H](Cc1c[nH]c2ccccc12)NC(=O)[C@H](CCC(=O)O)NC(=O)[C@H](Cc1ccccc1)NC(=O)[C@H](Cc1ccc(O)cc1)NC(=O)[C@H](Cc1cccnc1)NC(C)=O`, in data set [1], the solubility result is “Insoluble”. As for `CNC(=O)[C@H](Cc1c[nH]c2ccccc12)NC(=O)[C@H](CCC(=O)O)NC(=O)[C@H](Cc1ccccc1)NC(=O)[C@@H](N)Cc1ccc(O)cc1` (HELM PEPTIDE1{Y.F.E.W.[CN[*:1]]}$$$$V2.0), the outcome in data set [4] was inactive. As to `CNC(=O)[C@H](Cc1ccc(Cl)cc1)NC(=O)CNC(=O)[C@H](Cc1ccccc1)NC(=O)[C@H](Cc1ccc(O)cc1)NC(=O)[C@H](CC(=O)O)NC(C)=O` (HELM PEPTIDE1{[ac].D.Y.F.G.[O=C([C@H](Cc1ccc(Cl)cc1)N[*:1])[*:2]].[CN[*:1]]}$$$$V2.0), the Activity in data set [2] came out at 0.47 nM/s. As to `CNC(=O)[C@H](Cc1c[nH]c2cc(Cl)ccc12)NC(=O)[C@H](CCC(=O)O)NC(=O)[C@H](Cc1ccccc1)NC(=O)[C@H](Cc1ccc(O)cc1)NC(=O)[C@H](CC(=O)O)NC(C)=O` (HELM PEPTIDE1{[ac].D.Y.F.E.[O=C([C@H](Cc1c[nH]c2cc(Cl)ccc12)N[*:1])[*:2]].[CN[*:1]]}$$$$V2.0), the Activity in data set [2] worked out at 6.7 nM/s.

In the case of `CNC(=O)[C@H](Cc1c[nH]c2cc(Cl)ccc12)NC(=O)[C@H](CCC(=O)O)NC(=O)[C@H](Cc1ccccc1)NC(=O)[C@H](Cc1ccc(O)cc1)NC(=O)[C@H](Cc1cccnc1)NC(C)=O` (Ac-[3Pal]YFE[Trp(6-Cl)]-NHMe), the Activity in data set [2] came out at 1 nM/s. Take `CNC(=O)[C@@H](Cc1c[nH]c2ccccc12)NC(=O)[C@H](CCC(=O)O)NC(=O)[C@H](Cc1ccccc1)NC(=O)[C@H](Cc1ccc(O)cc1)NC(=O)[C@H](CCC(=O)O)NC(C)=O`: in data set [1], the solubility entry is recorded as “Insoluble”. Regarding `CNC(=O)[C@H](Cc1c[nH]c2ccccc12)NC(=O)[C@H](CCC(=O)O)NC(=O)[C@H](Cc1ccccc1)NC(=O)[C@H](Cc1ccc(O)cc1)NC(=O)[C@H](CC(=O)O)NC(C)=O`, in data set [2], the Activity came out at 6.2 nM/s.

As for `CNC(=O)[C@H](Cc1ccc(Cl)cc1)NC(=O)[C@H](CCC(=O)O)NC(=O)[C@H](Cc1ccccc1)NC(=O)[C@H](Cc1ccc(O)cc1)NC(=O)[C@H]1CCCC[C@@H]1C(=O)O` (X2-YFE[Phe(4-Cl)]-NHMe), the Activity in data set [2] was 4 nM/s. Still for that read-out and setting: for `CNC(=O)[C@H](Cc1ccccc1)NC(=O)[C@H](CCC(=O)O)NC(=O)[C@H](Cc1ccccc1)NC(=O)[C@H](Cc1ccc(O)cc1)NC(=O)[C@H](CC(=O)O)NC(C)=O` (HELM PEPTIDE1{[ac].D.Y.F.E.F.[CN[*:1]]}$$$$V2.0) the value was 1.7 nM/s.
